# Experimental data taken from the RNAGym collection of RNA variant scans (doi:10.1126/science.aae0568).
# This sample holds only a part of the variants without activity.
# B1: tRNA (parent)
# chain: GUUCCGUUGGCGUAAUGGUAACGCGUCUCCCUCCUAAGGAGAAGACUGCGGGUUCGAGUCCCGUACGGAACG
# Variants of: B1
# Assay: yeast fitness relative to wild type (ratio to wild type); higher = fitter; tRNA-Arg(CCU), competitive growth, 37 C, YPD
# Procedure, shortened: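 The tRNA-Arg(CCU) gene variants were made by chemical synthesis with a 3% per-site mutation rate at 69 sites and inserted at the native genomic locus of Saccharomyces cerevisiae. After pooling, the strains were competed in YPD at 37°C for 24 hours in six parallel replicates. Gene amplicons from the start population and each end population were read by 100-nucleotide paired-end sequencing, and Darwinian fitness relative to wild type was taken from genotype frequency changes. Genotypes needed ≥ 100 starting reads, and estimates < 0.5 were set to 0.5.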
row,Variant,yeast fitness
1,A40U A42C C66A,≤ 0.5
2,G39A G48A,0.94
3,G39A G44A,0.846
4,A40G C46A C61U G67A,≤ 0.5
5,G39C G52A G68A,≤ 0.5
6,G38C A69U A70C,0.557
7,G38C C49U U54A A65C,≤ 0.5
8,G38C U53C A57U,≤ 0.5
9,G39C A70U,0.873
10,G39C A70G,0.915
11,G39C A70C,0.769
12,A40C A42C G68C,0.569
13,G38A U59G,0.705
14,G39C A43U U53C,0.606
15,A40U G51C,0.518
16,A40G G41A A42C A43G G44A A70U,≤ 0.5
17,A40C A42U U53C C61G,≤ 0.5
18,G38C C61U,0.646
19,A40U U47C A69U,0.815
20,A40C G56A,0.883
21,A40C G56C,0.609
22,G38U G51C,≤ 0.5
23,A40U A65G A70U,0.591
24,G38U G63A,0.743

row,Variant,yeast fitness
1,A40G C61U G68A,≤ 0.5
2,G38A C62G A70U,≤ 0.5
3,A40U A65C A69U,0.699
4,A40C A45C A65G G68U,≤ 0.5
5,A40U U64A,0.675
6,G41A A43G C60U,0.507
7,G41A A43G C60U A70C,0.542
8,A40G C60U,0.674
9,G39C C49U A65U,≤ 0.5
10,A40G C55U G56A U64G A69U,≤ 0.5
11,G39C G58C,0.83
12,A40U A43C G52A,0.667
13,G39C G48C C62G,≤ 0.5
14,G39A G58C,0.948
15,G39C A43G A57C,≤ 0.5
16,A40U A45U G67C,0.582
17,A40G C46U U64C,0.607
18,A40G C46G U53G U64G,≤ 0.5
19,G39C U59C U64C A70C,≤ 0.5
20,G41A C46G G48A U54C C55U A70C,0.542
21,G39A C46A A65U,0.581
22,A40C A57G G67A,0.554
23,A40U G44C,0.954
24,G38A C46A G50A U53C,0.596

row,Variant,yeast fitness
1,G38U A40G C49U,≤ 0.5
2,A40G G58A A69U,1.04
3,A40U U54C C62U,0.528
4,G41A A42U G50C A70G,≤ 0.5
5,A40C G51A,0.84
6,A40C A57U,0.789
7,A40C A57C,0.637
8,G39A U47A G68C,0.597
9,A40U C49U C61U A70G,≤ 0.5
10,A40C G48A C60G,0.683
11,A40U G50C,0.726
12,A40U G50A,0.801
13,G39A A45C A65U C66U,≤ 0.5
14,A40U A70G,0.934
15,A40U A70U,0.99
16,A40U A70C,0.941
17,G39A A42G C66U,≤ 0.5
18,G38C C62U,0.687
19,G38A G41C,0.659
20,G39C A45G,0.661
21,G39A A42C C66U,0.542
22,G38C C55A,0.508
23,G38A U54C,0.72
24,A40U C55A,0.584

row,Variant,yeast fitness
1,A40C A42C C49G,≤ 0.5
2,G39A U53A A70G,≤ 0.5
3,G39C G50C C61G,≤ 0.5
4,A40C A45G G63A,0.518
5,G38C C49G,0.743
6,G39A A42U C49A,≤ 0.5
7,G39C A40G,0.67
8,G39C A40U,0.73
9,A40C A43G C61G C66U,0.683
10,G39A C61U C62A,0.558
11,A40G C49U U59A,0.572
12,A40G G44A U47C,0.571
13,G39A C60U C62A,0.505
14,G39U A70C,0.811
15,A40G G48A G63A,0.774
16,G39C C55G C66U,≤ 0.5
17,G39A A40C C60U G68U,≤ 0.5
18,G39C A42C C62U A69C,≤ 0.5
19,G38C A42C A65C,≤ 0.5
20,G38C A70G,0.756
21,G39C G68U,0.762
22,A40U G44C U64C,0.944
23,G39A G48C C61A,≤ 0.5
24,G39U U53A C55U,0.684

row,Variant,yeast fitness
1,A40G A43U C49U C66U,≤ 0.5
2,A40U G56A G58C,0.786
3,G39C,0.93
4,G39A,0.986
5,G39U,1
6,G41A A57U C60A G68C,≤ 0.5
7,G39C A43G G48C G50A,≤ 0.5
8,G38C G41C C66U,≤ 0.5
9,G41A A42C A65C,0.565
10,A40G G52A G56U,≤ 0.5
11,G38C G41C C61U,≤ 0.5
12,G38U A69C,0.892
13,A40U G63C,0.729
14,A40U G63A,0.721
15,A40G C55U,0.663
16,G38C G50A U64C,0.832
17,G38A C62A,0.742
18,G38A C62G,0.648
19,A40G G41A C55U,≤ 0.5
20,G38U C46A,0.783
21,G41A A43G C66A,≤ 0.5
22,A40C C46G,0.975
23,A40C C46U C55G A70U,0.503
24,G39A U64C,1.01

row,Variant,yeast fitness
1,G39C G48C,0.688
2,G39C U59A,0.779
3,A40C C60A,0.654
4,A40G C66U,0.792
5,G39A C46U,0.978
6,G39A C46U G67A,0.575
7,G38A C55U,0.849
8,G38A C55G,0.564
9,A40G G50A,0.944
10,G38A C62U A69C,0.717
11,A40U C62U,0.87
12,G38C G48A C61A G67C,≤ 0.5
13,A40C G41A U47A G67C,0.637
14,G39C U47A A57C,≤ 0.5
15,A40G A43U,0.995
16,A40G A43G,0.787
17,A40G A43C,1.04
18,G38A C61A A65U,≤ 0.5
19,A40G A57U A65G,0.531
20,G39A C61G A70U,≤ 0.5
21,A40C A43G C60U C61U,≤ 0.5
22,G39A C62U,1.05
23,A40C C66U,0.895
24,A40C A57C C61A,≤ 0.5

row,Variant,yeast fitness
1,G38C G51A G58A,0.517
2,G38C A40U C61G,≤ 0.5
3,G38A U54A A57C,0.551
4,G39C C55U,0.572
5,G38C A45U G63C C66G,≤ 0.5
6,G38C G44C C46A,0.814
7,G39A G56C C66A,≤ 0.5
8,A40C A42C,0.619
9,A40C A42U,0.782
10,G38C A45C A57C A70U,≤ 0.5
11,A40U A42G C55A,≤ 0.5
12,A40G C46U U53G,≤ 0.5
13,G41A A45U U47A C62U A69U,≤ 0.5
14,G38C G63C A65G,≤ 0.5
15,G39A A57C,0.663
16,G39A A42G U59A,≤ 0.5
17,G39A C46U U59A A70C,≤ 0.5
18,A40C G44A,0.913
19,A40G C46A,1.04
20,A40U A42G G63A,0.511
21,G38C G68A,0.62
22,A40G G68A,0.953
23,A40G G68C,0.709
